Where “and” joins values, the source holds several entries; their conditions need not be identical. Equal entries are not always repeated.
How the values were obtained:
[1] = tested on: Klebsiella pneumoniae (MTCC 109); settings: reported earlier by the authors ref 6; cited from earlier work
[2] = tested on: Escherichia coli (res); assay: Agar well diffusion, zone of inhibition; assay type: cell-based; settings: mean ± S.D., n = 6; resistant to norfloxacin, ofloxacin, ampicillin, cefixime, nitrofurantoin
In short: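 Clinical isolate from a faecal sample (Bhubaneswar hospital). Nutrient agar plates were seeded with a 1.5 × 10^6 CFU/mL suspension matched to McFarland 0.5. Test compound was loaded into the agar wells from a DMF stock (1 mg/mL). Plates were incubated at 37 °C for 18–24 h and the inhibition zone was read. Amoxicillin and ampicillin were the reference antibiotics.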

[3] = tested on: Klebsiella pneumoniae (MTCC 109); assay: Agar well diffusion, zone of inhibition; assay type: cell-based; settings: mean ± S.D., n = 6
In short: (§1)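 Agar well diffusion on nutrient agar. K. pneumoniae MTCC 109 came from IMTECH; S. aureus (res) was an Utkal University isolate. Plates were seeded with 1.5 × 10^6 CFU/mL suspensions (McFarland 0.5). Test compounds were dissolved in DMF (1 mg/mL stock) and placed in wells, with amoxicillin and ampicillin as references. Plates were kept at 37 °C for 18–24 h, then zones were read.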

[4] = tested on: Staphylococcus aureus (res); assay: Agar well diffusion, zone of inhibition; assay type: cell-based; settings: mean ± S.D., n = 6; resistant to norfloxacin, ofloxacin, ampicillin, cefotaxime
In short: as §1

[5] = tested on: Candida albicans (MTCC 3017); assay: Agar well diffusion, zone of inhibition; assay type: cell-based; settings: mean ± S.D., n = 6
In short: (§2)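 Agar well diffusion on Sabouraud dextrose agar. C. albicans MTCC 3017 came from IMTECH; C. neoformans was an Utkal University strain. Plates were seeded with 1.5 × 10^6 CFU/mL suspensions (McFarland 0.5). Test compounds were dissolved in DMF (1 mg/mL stock) and loaded into wells, with fluconazole as reference. Incubation was 37 °C for 18–24 h, and zones were measured.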

[6] = tested on: Cryptococcus neoformans; assay: Agar well diffusion, zone of inhibition; assay type: cell-based; settings: mean ± S.D., n = 6
In short: as §2

[7] = tested on: Escherichia coli (res); assay: Minimum inhibitory concentration; assay type: cell-based; settings: 31.25–500 µg/mL tested, 37 °C, 18–24 h
In short: (§3)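 MIC was determined in nutrient agar wells seeded with bacteria (McFarland 0.5, 1.5 × 10^6 CFU/mL). E. coli (res) and S. aureus (res) were clinical isolates; K. pneumoniae was MTCC 109. DMF stocks at 1 mg/mL were diluted two-fold to five levels (31.25–500 µg/mL) in wells, with amoxicillin and ampicillin as references. Plates were incubated at 37 °C for 18–24 h.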

[8] = tested on: Klebsiella pneumoniae (MTCC 109); assay: Minimum inhibitory concentration; assay type: cell-based; settings: 31.25–500 µg/mL tested, 37 °C, 18–24 h
In short: as §3

[9] = tested on: Staphylococcus aureus (res); assay: Minimum inhibitory concentration; assay type: cell-based; settings: 31.25–500 µg/mL tested, 37 °C, 18–24 h
In short: as §3

[10] = tested on: Candida albicans (MTCC 3017); assay: Minimum inhibitory concentration; assay type: cell-based; settings: 31.25–500 µg/mL tested, 37 °C, 18–24 h
In short: (§4)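 MIC was determined in agar wells on Sabouraud dextrose agar seeded with the fungal strain (McFarland 0.5, 1.5 × 10^6 CFU/mL). DMF stocks at 1 mg/mL were diluted two-fold to five levels (31.25–500 µg/mL) and loaded into wells, with fluconazole as reference. After 18–24 h at 37 °C, the lowest inhibitory concentration was taken as the MIC.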

[11] = tested on: Cryptococcus neoformans; assay: Minimum inhibitory concentration; assay type: cell-based; settings: 31.25–500 µg/mL tested, 37 °C, 18–24 h
In short: as §4

[12] = DPPH radical scavenging assay; assay type: biochemical; settings: mean ± S.D., n = 3; for IC50 (DPPH radical scavenging): graphically determined
In short: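 DPPH scavenging, a modified method, was read as absorbance at 517 nm for test compounds at several concentrations. BHT served as standard, and DPPH in methanol served as control. Percent inhibition was calculated from control and sample absorbances, and IC50 was obtained graphically. Data were analysed by one-way ANOVA with Dunnett's post hoc test.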

Row | Compound | antibacterial activity against K. pneumoniae [1] | zone of inhibition, E. coli (res) [2] | zone of inhibition, K. pneumoniae [3] | zone of inhibition, S. aureus (res) [4] | zone of inhibition, C. albicans [5] [mm] | zone of inhibition, C. neoformans [6] [mm] | Minimum inhibitory concentration (MIC), E. coli (res) [7] [µg/mL] | Minimum inhibitory concentration (MIC), K. pneumoniae [8] [µg/mL] | Minimum inhibitory concentration (MIC), S. aureus (res) [9] [µg/mL] | Minimum inhibitory concentration (MIC), C. albicans [10] [µg/mL] | Minimum inhibitory concentration (MIC), C. neoformans [11] [µg/mL] | % Inhibition (DPPH) ([12]; Conc. 10 μg/mL) [%] | % Inhibition (DPPH) ([12]; Conc. 30 μg/mL) [%] | % Inhibition (DPPH) ([12]; Conc. 50 μg/mL) [%] | % Inhibition (DPPH) ([12]; Conc. 70 μg/mL) [%] | IC50 (DPPH radical scavenging) [12] [µg/mL]
1 | COc1ccc(/N=C/c2cc(/N=N/c3cccc([N+](=O)[O-])c3)ccc2[O][Co][O]c2ccc(/N=N/c3cccc([N+](=O)[O-])c3)cc2/C=N/c2ccc(OC)cc2)cc1 [5a(Co Lig2), bis[2-{(E)-(4-methoxyphenylimino)methyl}-4-{(E)-(3-nitrophenyl)diazenylphenoxy}cobalt]] | significant antibacterial activity | – | – | – | – | – | – | – | – | – | – | – | – | – | – | –
2 | Cc1cc(N=Nc2ccc([O][Cu][O]c3ccc(N=Nc4ccc(Br)c(C)c4)cc3C=Nc3nc(-c4ccc(Cl)cc4)cs3)c(C=Nc3nc(-c4ccc(Cl)cc4)cs3)c2)ccc1Br [Compound 6e, Bis[4-{(4-bromo-3-methylphenyl)diazenyl}-2-{(4-(4-chlorophenyl)thiazol-2-ylimino)methyl}phenoxy] copper,] | – | 14.83 ± 2.56 mm | 15.83 ± 2.23 mm | 14.5 ± 1.52 mm | 11.17 ± 6.21 | 10.5 ± 1.52 | 62.5 | 31.25 | 62.5 | 250 | 250 | 31.24 ± 0.06 | 41.31 ± 0.02 | 51.77 ± 0.08 | 79.89 ± 0.04 | 46 ± 0.98
3 | Bis[{4-((4-bromo-3-methylphenyl)diazenyl)-2-((4-phenylthiazol-2-limino)methyl)phenoxy}] cobalt [Compound 6a] | – | 16.67 ± 2.34 mm and 16.67 ± 2.34^∗ mm | 16.17 ± 1.94 mm and 16.17 ± 1.94^∗ mm | 20.83 ± 1.84 mm and 20.83 ± 1.84^∗ mm | 12.83 ± 2.23 | 13.67 ± 2.94 | 31.25 | 31.25 | 31.25 | 31.25 | 125 | 29.72 ± 0.07 | 43.32 ± 0.11 | 63.44 ± 0.07 | 83.02 ± 0.06 | 36 ± 0.56

Source: publication PMC6694902 (Journal of Taibah University Medical Sciences, 2017)
